ChEMBL document CHEMBL3600382, “A-ring substituted 17β-arylsulfonamides of 17β-aminoestra-1,3,5(10)-trien-3-ol as highly potent reversible inhibitors of steroid sulfatase” (Bioorg Med Chem, 2015)

Key:
[1] = molecular target: T1, Steryl-sulfatase (Homo sapiens, UniProt P08842); test: Reversible inhibition of STS (unknown origin) using 4-MUS as substrate measured over 10 mins by fluorescence assay; settings: read-out: Ki(app)
T1 sequence (P08842 whole entry): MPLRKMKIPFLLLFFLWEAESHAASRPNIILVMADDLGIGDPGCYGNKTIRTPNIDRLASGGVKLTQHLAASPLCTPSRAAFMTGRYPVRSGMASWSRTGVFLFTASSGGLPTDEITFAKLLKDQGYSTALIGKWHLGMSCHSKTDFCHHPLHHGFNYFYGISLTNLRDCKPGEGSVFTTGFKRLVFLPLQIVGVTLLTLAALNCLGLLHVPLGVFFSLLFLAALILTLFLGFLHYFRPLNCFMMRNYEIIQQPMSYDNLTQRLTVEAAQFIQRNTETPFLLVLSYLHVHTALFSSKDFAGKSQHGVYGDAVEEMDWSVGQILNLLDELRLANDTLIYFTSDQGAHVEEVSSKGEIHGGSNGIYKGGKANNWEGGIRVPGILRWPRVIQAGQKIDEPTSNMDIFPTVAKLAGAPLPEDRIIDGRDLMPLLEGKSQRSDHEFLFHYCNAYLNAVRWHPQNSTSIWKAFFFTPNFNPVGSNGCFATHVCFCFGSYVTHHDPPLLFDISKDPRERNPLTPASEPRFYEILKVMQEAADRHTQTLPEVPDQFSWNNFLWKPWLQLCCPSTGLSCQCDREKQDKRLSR
Summary of the method: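 Purified STS at 10 nM final with 200 µM 4-MUS in 0.1 M Tris-HCl pH 7.0 (enzyme stock contained Triton X-100). Eleven inhibitor levels, 5 nM–5 µM, were added from DMSO/buffer. 4-Methylumbelliferone fluorescence (ex 360, em 460 nm) was followed for 10 min at 24 °C, in quadruplicate, with no-enzyme controls. Vi/V0 initial rates were fitted for IC50. K_i^app was the IC50-vs-[E]T intercept at 10–80 nM STS.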

[2] = molecular target: T1, Steryl-sulfatase; test: Inhibition of STS (unknown origin) using 4-MUS as substrate measured over 10 mins by fluorescence assay
Summary of the method: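 Purified STS (10 nM final) in 0.1 M Tris-HCl pH 7.0 containing Triton X-100, 4-MUS 200 µM final, and inhibitor at eleven concentrations (5 nM–5 µM). Ex 360/em 460 fluorescence read over 10 min at 24 °C, in quadruplicate, with no-enzyme controls. Vi/V0 from initial rates fit to a slope-factor equation. For tight binders, Ki app is the y-intercept of IC50 vs [E] (10–80 nM).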

[3] = tested on: 786-0; test: Cytotoxicity against human 786-0 cells; type: functional
[4] = tested on: MOLT-4; test: Cytotoxicity against human MOLT4 cells; type: functional
[5] = tested on: MDA-MB-435; test: Cytotoxicity against human MDA-MB-435 cells; type: functional
[6] = tested on: RXF 393; test: Cytotoxicity against human RXF393 cells; type: functional
[7] = tested on: NCI-H23; test: Cytotoxicity against human NCI-H23 cells; type: functional
[8] = tested on: ACHN; test: Cytotoxicity against human ACHN cells; type: functional
[9] = tested on: CCRF-CEM; test: Cytotoxicity against human CCRF-CEM cells; type: functional
[10] = tested on: CAKI-1; test: Cytotoxicity against human Caki1 cells; type: functional
[11] = tested on: SN12C; test: Cytotoxicity against human SN12C cells; type: functional
[12] = tested on: OVCAR-8; test: Cytotoxicity against human OVCAR8 cells; type: functional
[13] = tested on: SK-OV-3; test: Cytotoxicity against human SKOV3 cells; type: functional
[14] = tested on: SNB-75; test: Cytotoxicity against human SNB75 cells; type: functional
[15] = tested on: SK-MEL-2; test: Cytotoxicity against human SK-MEL-2 cells; type: functional
[16] = tested on: SF-539; test: Cytotoxicity against human SF539 cells; type: functional
[17] = tested on: M14; test: Cytotoxicity against human M14 cells; type: functional
[18] = tested on: KM12; test: Cytotoxicity against human KM12 cells; type: functional
[19] = tested on: LOX IMVI; test: Cytotoxicity against human LOXIMVI cells; type: functional
[20] = tested on: COLO 205; test: Cytotoxicity against human COLO205 cells; type: functional
[21] = tested on: NCI-H460; test: Cytotoxicity against human NCI-H460 cells; type: functional
[22] = tested on: OVCAR-5; test: Cytotoxicity against human OVCAR5 cells; type: functional
[23] = tested on: SK-MEL-5; test: Cytotoxicity against human SK-MEL-5 cells; type: functional
[24] = tested on: HCC 2998; test: Cytotoxicity against human HCC2998 cells; type: functional
[25] = tested on: HOP-92; test: Cytotoxicity against human HOP92 cells; type: functional
[26] = tested on: SF-295; test: Cytotoxicity against human SF295 cells; type: functional
[27] = tested on: A498; test: Cytotoxicity against human A498 cells; type: functional
[28] = tested on: OVCAR-3; test: Cytotoxicity against human OVCAR3 cells; type: functional
[29] = tested on: SR; test: Cytotoxicity against human SR cells; type: functional
[30] = tested on: HL-60(TB); test: Cytotoxicity against human HL-60(TB) cells; type: functional
[31] = tested on: T47D; test: Cytotoxicity against human T47D cells; type: functional
[32] = tested on: TK-10; test: Cytotoxicity against human TK10 cells; type: functional
[33] = Cytotoxicity against human NCI-ADR-RES cells; type: functional
[34] = tested on: MDA-MB-231; test: Cytotoxicity against human MDA-MB-231 cells; type: functional
[35] = tested on: MDA-MB-468; test: Cytotoxicity against human MDA-MB-468 cells; type: functional
[36] = tested on: SF-268; test: Cytotoxicity against human SF268 cells; type: functional
[37] = tested on: A549; test: Cytotoxicity against human A549 cells; type: functional
[38] = tested on: SW-620; test: Cytotoxicity against human SW620 cells; type: functional
[39] = tested on: PC-3; test: Cytotoxicity against human PC3 cells; type: functional
[40] = tested on: IGROV-1; test: Cytotoxicity against human IGROV1 cells; type: functional
[41] = tested on: UACC-62; test: Cytotoxicity against human UACC62 cells; type: functional
[42] = tested on: UACC-257; test: Cytotoxicity against human UACC257 cells; type: functional
[43] = Cytotoxicity against human Hs578T cells; type: functional; settings: Hs-578T
[44] = tested on: BT-549; test: Cytotoxicity against human BT549 cells; type: functional
[45] = tested on: MCF7; test: Cytotoxicity against human MCF7 cells; type: functional
[46] = tested on: NCI-H226; test: Cytotoxicity against human NCI-H226 cells; type: functional
[47] = Cytotoxicity against human EKVX cells; type: functional
[48] = tested on: RPMI-8226; test: Cytotoxicity against human RPMI8226 cells; type: functional
[49] = tested on: HT-29; test: Cytotoxicity against human HT-29 cells; type: functional
[50] = tested on: U-251; test: Cytotoxicity against human U251 cells; type: functional

C[C@]12CC[C@@H]3c4ccc(O)c([N+](=O)[O-])c4CC[C@H]3[C@@H]1CC[C@@H]2NS(=O)(=O)c1ccc(-c2ccccc2)cc1 showed a Ki [1] of 1 nM.
For C[C@]12CC[C@@H]3c4ccc(O)c(Br)c4CC[C@H]3[C@@H]1CC[C@@H]2NS(=O)(=O)c1cccc(C(F)(F)F)c1, the IC50 [2] was 49 nM.
In the case of C[C@]12CC[C@@H]3c4ccc(O)c([N+](=O)[O-])c4CC[C@H]3[C@@H]1CC[C@@H]2NS(=O)(=O)c1cccc(C(F)(F)F)c1, the GI50 [3] is reported as 1000 nM, the GI50 [4] is reported as 1000 nM and the GI50 [5] is reported as 1000 nM. The GI50 [6] was 1000 nM, the GI50 [7] was 1000 nM and the GI50 [8] was 1000 nM. For the same compound, the GI50 [9] was 1000 nM, the GI50 [10] was 1000 nM and the GI50 [11] was 1000 nM. For the same compound, the GI50 [12] was 1000 nM, the GI50 [13] was 1000 nM and the GI50 [14] was 1000 nM. The GI50 [15] was 1000 nM, the GI50 [16] was 1000 nM and the GI50 [17] was 1000 nM. It also gave a GI50 [18] of 1000 nM, a GI50 [19] of 1000 nM and a GI50 [20] of 1000 nM. The GI50 [21] was 1000 nM, the GI50 [22] was 1000 nM and the GI50 [23] was 1000 nM. It also gave a GI50 [24] of 1000 nM, a GI50 [25] of 1000 nM and a GI50 [26] of 1000 nM. It also gave an IC50 [2] of 11 nM, a GI50 [27] of 1000 nM and a GI50 [28] of 1000 nM. The GI50 [29] was 1000 nM, the GI50 [30] was 1000 nM and the GI50 [31] was 1800 nM. It also gave a GI50 [32] of 1000 nM, a GI50 [33] of 1000 nM and a GI50 [34] of 1900 nM. For the same compound, the GI50 [35] was 2700 nM, the GI50 [36] was 1000 nM and the GI50 [37] was 1000 nM. It also gave a GI50 [38] of 1000 nM, a GI50 [39] of 1000 nM and a GI50 [40] of 1000 nM. For the same compound, the GI50 [41] was 1000 nM, the GI50 [42] was 1000 nM and the GI50 [43] was 2200 nM. For the same compound, the GI50 [44] was 1900 nM, the GI50 [45] was 1800 nM and the GI50 [46] was 1000 nM. It also gave a GI50 [47] of 1000 nM, a GI50 [48] of 1000 nM and a GI50 [49] of 1000 nM. It also gave a GI50 [50] of 1000 nM.
